Source: ChEMBL document CHEMBL1122138, “Fluorinated retinoic acids and their analogues. 3. Synthesis and biological activity of aromatic 6-fluoro analogues” (1982)

Legend:
Assay type in all cases: functional
[1] = species on record: Mus musculus; experiment: Hypervitaminosis A dose, a measure of toxicity, in mice was determined
Summary of the method: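 Mice received retinoid suspended in water with 0.1% carboxymethylcellulose and 0.01% Triton X-100. Dosing was ip daily Mon–Fri in week 1 and Mon–Thu in week 2. Symptoms were scored one day after the last injection: weight loss, skin redness/scaling, hair loss, nose/mouth mucosal changes, bone fractures. The value is the lowest daily dose at which 2 of 3 mice show one or more symptoms.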

[2] = system: Mus musculus; experiment: Antipapilloma activity was measured in mice as percentage effect by ip administration at the dose of 40 mg/kg/day.; settings: route intraperitoneal
[3] = system: Mus musculus; experiment: Antipapilloma activity was measured in mice as percentage effect by ip administration at the dose of 10 mg/kg/day.; settings: route intraperitoneal
[4] = system: Mus musculus; experiment: Antipapilloma activity was measured in mice as percentage effect by ip administration at the dose of 20 mg/kg/day.; settings: route intraperitoneal
[5] = system: Mus musculus; experiment: Antipapilloma activity was measured in mice as percentage effect by ip administration at the dose of 5 mg/kg/day.; settings: route intraperitoneal
[6] = system: Mus musculus; experiment: Antipapilloma activity was measured in mice as percentage effect by ip administration at the dose of 80 mg/kg/day.; settings: route intraperitoneal

| SMILES | Dose [1] | Effect [2] | Effect [3] | Effect [4] | Effect [5] | Effect [6] |
| --- | --- | --- | --- | --- | --- | --- |
| COC(=O)/C=C(C)/C=C/C(F)=C(C)/C=C/c1c(Cl)cc(OC)c(C)c1C | 200 mg/kg | -41% | – | – | – | – |
| COC(=O)/C=C(C)/C=C/C(F)=C(C)/C=C/c1c(C)cc(OC)c(C)c1C | 50 mg/kg | -79% | -35% | -60% | -28% | – |
| COC(=O)/C=C(C)/C=C/C(F)=C(C)/C=C/c1c(C)cc(OC)c(C)c1Cl | 50 mg/kg | – | – | -56% | – | – |
| COC(=O)/C=C(C)/C=C/C(F)=C(C)/C=C/c1c(C)cc(C)c(Cl)c1C | 200 mg/kg | – | – | – | – | -48% |
| COC(=O)/C=C(C)/C=C/C(F)=C(C)/C=C/c1c(Cl)cc(OC)c(Cl)c1Cl | >200 mg/kg | – | – | – | – | -58% |
| COC(=O)/C=C(C)/C=C/C(F)=C(C)/C=C/c1c(Cl)cc(OC)c(C)c1Cl | 200 mg/kg | – | – | – | – | -64% |
